AI-2 QS mod: modulates the Vibrio harveyi AI-2 quorum sensing system | Vibrio harveyi JMH597 AI-2 luminescence/OD600 ratio, 9 h; hits give low values; strain lacks LuxN and CqsS sensors; 0 = neutral-control median | activity change, % at 7.5 µM | 300,000 compounds, 0.4% hits | AID 2094; in the data active means activity change below about -75%, passing the limit was not always enough;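 further: luminescence divided by OD600 gain over 9 h not by final OD600 alone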
hERG rescue: hERG (human) protection from proarrhythmic block. AID 1511. CHO-hERG, FluxOR thallium flux, dofetilide IC70 present. activation (rescue from dofetilide block), less the hit threshold, % at 10 µM. 310,000 compounds, 0.51% hits. Q12809;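 active means activation above the mean of controls blocked by dofetilide plus 5 SD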;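 further: thallium influx through hERG after potassium depolarization seen as dye fluorescence rise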
Mot1-301 SUMO: blocks SUMOylation pathway, rescuing yeast Mot1-301 growth | growth rescue, % at 18.8 µM | 320,000 compounds, 1% hits | AID 2716 | S. cerevisiae Mot1-301 growth rescue, ATP luminescence, 38.5C; percent above DMSO median, 100 means doubled;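 active means every valid replicate shows activation above 250% relative to neutral control wells; inactive means the rest, any valid replicate at or below 250%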;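 further: OY570 slx delta 5 strain wells were the positive control but not used for scaling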
KCNQ1 act: human KCNQ1 channel potentiation or activation | P51787 | B-score at 10 µM | 310,000 compounds, 0.35% hits | CHO-K1 KCNQ1, thallium flux FluxOR fluorescence; hits give high values;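 active means fluorescence ratio B-score, a plate-corrected score, at least three library SD, with initial intensity B-score within 5 SD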
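Test system: CHO-K1 cells stably expressing KCNQ1 / Medium: assay buffer / Also added: depolarizing K+/Tl+ stimulus, K2SO4 and Tl2SO4 each 12.5 mM in 5x stock / Incubation: 90 min dye loading and 20 min compound exposure, both at room temperature / Signal: thallium influx via FluxOR fluorescence, kinetic imaging / Evaluation: B score of baseline-normalized fluorescence ratio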
Cl transport mod: modulators of human KCC2 chloride dependent transport. Q9H2X9. KCC2 cells, thallium flux FluoZin-2 fluorescence. B-score of Tl+ flux slope (higher = more flux/activation; lower = inhibition) at 10 µM. 190,000 compounds, 2.2% hits;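 active means thallium flux slope and its plate-corrected score both differing from the plate sample mean at a set confidence after two filtering rounds, in either direction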;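 further: slope of fluorescence scaled to starting intensity during 10 to 20 s after thallium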
KCNQ1 inh: human KCNQ1 channel inhibition; CHO-K1 KCNQ1, FluxOR thallium flux fluorescence; hits give high values; B-score at 10 µM; 310,000 compounds, 1.3% hits;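 active means compounds whose thallium flux B-score, printed positive for inhibition, exceeds three library SD while starting fluorescence stays within three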;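 further: channel opened by potassium depolarization with thallium stimulus after 20 min compound exposure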
Active calls of the source: *; i = inactive; ? = inconclusive; / = not tested or not shown; ! = not confirmed by another sample. Sampled rows, rich in hits. Any-hit rate of the full collection: about 4.2%.

SMILES	AI-2 QS mod	hERG rescue	Mot1-301 SUMO	KCNQ1 act	Cl transport mod	KCNQ1 inh
O=C(NCc1ccccc1)c1onc(CSc2ccc(F)cc2)c1C(=O)NCCCN1CCOCC1	5	-15	8	14*	0.0064	i
Fc1ccc2nc(Nc3nc4c(F)cc(F)cc4s3)sc2c1	8	5.0*	-12	i	17*	i
Cc1cc(C)n(CCC(=O)N/N=C/c2ccc(Br)c([N+](=O)[O-])c2)n1	10	-17	105	i	-0.61	6*
COc1ccc(N2C(=NC(=O)C(C)Oc3ccccc3)SC3CS(=O)(=O)CC32)cc1 (stereo not drawn)	6	-13	-14	i	/	i
O=[N+]([O-])c1cccc(-c2nc(-c3cccs3)c(-c3cccs3)[nH]2)c1	10	1	-2	i	-0.96	i
Cc1cc(OCC(=O)C(C)(C)C)c2c(-c3ccccc3)cc(=O)oc2c1	19	-13	297*	i	/	i
COc1cccc(CNC(=O)C2CCN(c3cnccn3)CC2)c1	35	-9	4	i	0.024	i
O=C(Cc1coc(-c2ccc(F)cc2)n1)NCc1ccccc1	29	-6	-11	i	-2.6*	i
Cc1cccc(NC(=S)N2CCC(NC(=O)c3cccc(F)c3)CC2)c1	7	-5	-17	i	/	i
CC(C)CC(NC(=O)c1ccccc1NC(=O)c1ccccc1)C(=O)O (stereo not drawn)	-5	-8	-8	i	-0.025	i
COc1ccc(C(C(=O)NC2CCCCC2)N(C(=O)CCl)c2cccc(Cl)c2)cc1 (stereo not drawn)	44	-8	328*	i	-0.33	i
O=C(CSc1nnc(-c2c[nH]c3ccccc23)o1)N(Cc1ccccc1)c1ccc(F)cc1	31	-10	12	i	0.98	i
CCOCCCn1c(=N)c(C(=O)Nc2cc(C)on2)cc2c(=O)n3ccccc3nc21	/	/	/	/	0.11	/
COc1ccc(NC(=S)Nc2ccccn2)c(OC)c1	2	5.2*	-21	i	0.015	i
COC(=O)c1ccc(OCC(O)CNCC(c2ccc(OC)cc2)N(C)C)c(OC)c1 (stereo not drawn)	17	-6	6	i	/	i
Cn1c(-c2c(N)n(CCc3ccccc3)c3nc4ccccc4nc23)nc2ccccc21	47	-19	0	i	0.14	13*
CCOc1ccccc1NC(=O)C(OC(=O)c1ccc(NC(=O)CC#N)cc1)c1ccccc1 (stereo not drawn)	24	-26	5	i	/	8*
CCOC(=O)c1nn(-c2ccc(Cl)cc2Cl)c(=N)c(C#N)c1C	29	-9	38	i	1.1	6*
COC(=O)N1C(=O)[C@](Cc2ccccc2)(c2ccccc2)N1C(=O)OC	35	-3	33	i	/	i
COc1ccc(CN2CCNC(=O)C2CC(=O)NCCc2c[nH]c3ccccc23)c(OC)c1 (stereo not drawn)	30	0	524*	i	0.35	i
C(=N\Nc1nc(-c2ccccc2)cs1)/c1cccs1	-6	1	-6	i	/	i
CCCCn1nc(NC(=O)COC)c2cc3ccc(C)cc3nc21	-2	9.0*	-7	i	/	i
Oc1ccccc1Nc1nc(NCc2ccco2)c2ccccc2n1	-10	-25	-4	i	-1.2	i
Cc1ccc(-c2cc(C(F)F)n3ncc(C(=O)N4CCCc5ccccc54)c3n2)cc1	-4	-5	383*	i	-0.96	i
N#Cc1ccccc1S(=O)(=O)c1ccccc1C(=O)Nc1ccccc1	23	-2	9	i	0.049	i
SMILES	AI-2 QS mod	hERG rescue	Mot1-301 SUMO	KCNQ1 act	Cl transport mod	KCNQ1 inh
COc1ccc2c(c1OC)C(=O)OC2C1c2c(cc3c(c2OC)OCO3)CCN1C (stereo not drawn)	19	-6	484*!	i	-1.2	i
CC(=O)c1ccc(N(C(=O)CNC(=O)c2ccco2)C(C(=O)NC2CCCC2)c2ccc(C)o2)cc1 (stereo not drawn)	14	-8	1	i	/	i
Cc1ccc(/C=N/n2c(-c3cccs3)n[nH]c2=S)cc1	?	1	18	i	30*	i
Oc1ccc2ccccc2c1C=Nc1ccccc1-c1nc2ccccc2[nH]1	26	-9	-10	i	0.33	9*
O=C(NC(=S)N1CCN(c2ccc(C(F)(F)F)cc2[N+](=O)[O-])CC1)c1cccs1	8	3	-3	10*	64*	i
COC(=O)c1ccc(NC(=O)C2CCN(C(=O)c3cc(OC)c(OC)c(OC)c3)CC2)cc1	/	-4	336*	i	0.65	i
O=C(Nc1ccccc1)N1CCSc2cc(Cl)ccc21	17	-1	/	i	1.6	i
Cc1ccc(/C(=N/Nc2nc3ccccc3s2)C2=C(O)c3ccccc3C2=O)cc1	23	-16	/	i	-1.2	10*
C/C(=N\NC(=O)c1ccc(O)cc1)c1ccc2c(c1)Nc1ccccc1S2	23	-16	32	i	-1.6	6*
CCOC(=O)Cc1csc(NC(=O)Nc2ccc(F)cc2)n1	7	-5	-8	i	0.79	i
C=CCn1c(CSc2ccccc2[N+](=O)[O-])n[nH]c1=S	29	-6	109	i	/	i
CC(C)N1C(=O)CCC1C(=O)NC1CCCC1 (stereo not drawn)	18	-6	-3	i	/	i
COC(=O)c1cc(=O)n(CCc2ccccc2)c(=Nc2ccc(F)cc2)s1	-4	-15	23	i	0.24	8*
CCOc1ccc(C2C(C(=O)c3ccco3)=C(O)C(=O)N2CCN2CCOCC2)cc1 (stereo not drawn)	13	-2	3	i	/	i
C/C(N)=C(/C#N)C(=O)COC(=O)C1CCN(S(=O)(=O)c2cccs2)CC1	/	/	-3	/	/	/
CCS(=O)(=O)c1nc(S(=O)(=O)c2ccc(Cl)cc2)c(N2CCN(CCO)CC2)s1	15	-7	4	i	/	i
CCN(CC)c1ccc(CN2CCCCCC2)cc1	24	-9	17	i	0.92	i
CC(C)Oc1cccc(-c2cc(C(=O)NN3CCOCC3)c3ccccc3n2)c1	-5	-16	698	i	/	i

From PubChem
